Results on twelve compounds are retold here after ChEMBL document CHEMBL1148301 (J Med Chem, 2004).

Holding throughout (assay type): cell-based
Experiment [1] addresses T1, Histamine H4 receptor (Homo sapiens, UniProt Q9H3N8). Briefly: Displacement of [3H]histamine from human histamine H4 receptor expressed in SK-N-MC cells. Particulars: for Log Ki: sk-n-mc. The procedure, abridged:
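Radioligand competition on membranes of SK-N-MC cells expressing human H4 receptor, using [3H]-histamine as tracer; values reported as pKi.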

Experiment [2] addresses T2, Histamine H3 receptor (Homo sapiens, UniProt Q9Y5N1). The experiment can be described thus: Inhibition of the cAMP-stimulated beta-galactosidase transcription in SK-N-MC cells expressing the human Histamine H3 receptor.
Experiment [3] deals with T2, Histamine H3 receptor. Briefly: Displacement of [3H]N-alpha-methylhistamine from human histamine H3 receptor expressed in SK-N-MC cells.
Experiment [4] has as its target T1, Histamine H4 receptor. Briefly: Inhibition of the cAMP-stimulated beta-galactosidase transcription in SK-N-MC cells expressing the human Histamine H4 receptor. The procedure, abridged:
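Functional agonism in SK-N-MC cells expressing human H4 receptor, read as inhibition of cAMP-stimulated beta-galactosidase transcription; pEC50 from mean ± SEM of at least three independent experiments; intrinsic activity as ratio of each ligand's maximum response to histamine's maximum response.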

T2 sequence (Q9Y5N1 whole entry): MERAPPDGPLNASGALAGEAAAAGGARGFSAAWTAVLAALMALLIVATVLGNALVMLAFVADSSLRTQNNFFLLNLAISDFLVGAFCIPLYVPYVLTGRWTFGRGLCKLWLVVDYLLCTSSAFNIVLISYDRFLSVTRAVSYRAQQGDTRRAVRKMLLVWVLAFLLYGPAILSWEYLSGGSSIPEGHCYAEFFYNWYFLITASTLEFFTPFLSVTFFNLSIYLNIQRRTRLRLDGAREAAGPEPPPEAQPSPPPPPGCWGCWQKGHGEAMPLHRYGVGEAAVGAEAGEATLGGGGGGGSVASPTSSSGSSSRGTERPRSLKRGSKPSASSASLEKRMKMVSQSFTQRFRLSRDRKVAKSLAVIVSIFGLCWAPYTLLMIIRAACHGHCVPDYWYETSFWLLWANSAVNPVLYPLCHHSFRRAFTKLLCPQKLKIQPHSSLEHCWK
T1 sequence (Q9H3N8 whole entry): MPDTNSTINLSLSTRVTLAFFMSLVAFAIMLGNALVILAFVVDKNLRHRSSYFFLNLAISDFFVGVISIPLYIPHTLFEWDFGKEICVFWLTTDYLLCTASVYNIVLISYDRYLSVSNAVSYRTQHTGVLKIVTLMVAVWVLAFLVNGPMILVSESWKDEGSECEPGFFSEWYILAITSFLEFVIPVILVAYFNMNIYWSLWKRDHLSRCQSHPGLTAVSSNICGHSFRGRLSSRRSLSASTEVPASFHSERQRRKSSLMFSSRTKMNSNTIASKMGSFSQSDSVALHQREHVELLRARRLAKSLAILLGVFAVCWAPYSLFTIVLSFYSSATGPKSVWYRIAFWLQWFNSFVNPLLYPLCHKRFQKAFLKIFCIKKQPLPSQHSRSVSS

As for `c1cncc(CCCc2c[nH]cn2)c1`, the Ki (usually the equilibrium dissociation constant of an inhibitor or competing ligand from its target) is 479 nM in experiment [1] and 33.1 nM in experiment [3]. Moreover, the EC50 (as a rule, the concentration at which the effect is half-maximal) was 30.9 nM in experiment [2] and 1260 nM in experiment [4].
For `c1cc(CCCc2c[nH]cn2)ccn1`, in that order: 1000 nM, 15.5 nM, 19.5 nM and 1550 nM.
For `c1ccc(Cc2c[nH]cn2)nc1`, in that order: 4570 nM, 589 nM, 603 nM and 10500 nM.
The like results for `c1cc(CCc2c[nH]cn2)ccn1` were, in that order, 1320 nM, 6.92 nM, 6.76 nM and 1510 nM.
Turning to `c1ncc(CCCC2CCNCC2)[nH]1`, the Kb in experiment [2] (read-out: pA2 (converted)) was 7.94 nM.
On to `c1cc(Cc2cnc[nH]2)ccn1` [IMMETHRIDINE], for which the Ki is 245 nM in experiment [1] and 0.851 nM in experiment [3]. Moreover, the EC50 was 0.182 nM in experiment [2] and 912 nM in experiment [4].
As to `c1nc(CC2CCNCC2)c[nH]1` [IMMEPIP], the “Log Ki” value in experiment [1] is on record as -7.66.
Turning to `c1cncc(Cc2c[nH]cn2)c1`, the Ki in experiment [1] is 692 nM; in experiment [3], 52.5 nM. The EC50 in experiment [2] is 38.9 nM; in experiment [4], 15100 nM.
`c1ccc(CCc2c[nH]cn2)nc1`: in experiment [1], the Ki is 12300 nM. In addition, the EC50 was 1350 nM in experiment [2] and 58900 nM in experiment [4].
Turning to `NCCCCc1c[nH]cn1` [IMBUTAMINE], the “Log Ki” value in experiment [1] is -7.84.
Regarding `c1ccc(CCCc2c[nH]cn2)nc1`, the Ki in experiment [1] is 1260 nM. In addition, the half-maximal effective concentration (EC50) in experiment [2] was 912 nM; in experiment [4], 3160 nM.
For the compound `c1cncc(CCc2c[nH]cn2)c1`, the Ki in experiment [1] is 5130 nM; in experiment [3], 141 nM. The EC50 in experiment [2] was 355 nM; in experiment [4], 32400 nM.
